The series in a line: Toxicity liver stage against HepG2, at 10uM. More on the design: test concentration 10 uM, cell line HepG2-A16-CD81EGFP. The conditions noted are these: human, HepG2-A16-CD81EGFP cells; read-out: INHIBITION
The series is classed as cell-based. Summed up:
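Uninfected HepG2-A16-CD81EGFP cells, 3 × 10^3 per well, 1536-well, plated on prespotted compound at 10 μM final, parasite-free screening media added to match infected plates; puromycin 10 μM positive, DMSO 0.5% negative; run in parallel with 48 h PbLuc assay at 37 °C, 5% CO2; viability by CellTiter-Glo luminescence, normalized to controls.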

Take `O=S(=O)(CC1CCCCO1)Nc1cnn(Cc2ccccc2)c1` (stereo unspecified): the cytotoxicity at 10 µM turned out to be 4.34%.

Consider `Oc1cc(C2CCCCN2C2CCCC2)nc(-c2cccnc2)n1` (stereo unspecified), for which the cytotoxicity at 10 µM is 11.2%.

On to `CC(=O)N1CCC(N[C@@H]2CO[C@H](CNC(=O)C3CCCC3)[C@H]2O)CC1`, for which the cytotoxicity at 10 µM is -2.17%.

`CCC(=O)NS(=O)(=O)c1cccnc1Nc1cccc(Cl)c1Cl`: the cytotoxicity at 10 µM came out at 0.0207%.

For the compound `O=C(CN1CCCC1Cn1cncn1)NCCC1=CCCCC1` (stereo unspecified), the cytotoxicity at 10 µM was -16.5%.

Regarding `COCCn1c(-c2cccc(OC)c2)cnc1NC(=O)NC(C)C`, the cytotoxicity at 10 µM stood at 4.04%.

On to `O=C(c1ccoc1)N1CCCN(CC2CCOc3ccccc3C2)CC1` (stereo unspecified), for which the cytotoxicity at 10 µM came to 0.0531%.

Take `COC(=O)c1ccc(CN(C)C(=O)c2cnsn2)cc1`: the cytotoxicity at 10 µM was determined as 9.59%.

Turning to `CCn1nc(C)c(C(C)NC(=O)c2cccc(NCC(=O)O)c2)c1C` (stereo unspecified), the cytotoxicity at 10 µM was found to be 3.04%.

As for `Cc1noc(C)c1CN1C[C@@H]2COC[C@H](C(=O)N3CCCO3)[C@@H]2C1`, the cytotoxicity at 10 µM is -66.6%.

In the case of `O=C(c1cccs1)N1CC[C@H]2C[C@@H](c3nnc(C4CC4)o3)O[C@@H]2C1`, the cytotoxicity at 10 µM is -109%.

Regarding `CN(C)C(=O)CN1CCOCC2(CCN(CC3CCOCC3)CC2)C1`, the cytotoxicity at 10 µM amounted to 8.55%.

Consider `O=C(NCCc1nc2ccccc2s1)c1coc(CN2CCOCC2)c1`, for which the cytotoxicity at 10 µM was -5.69%.

On to `Cc1cnn(CC(C)Nc2nc(C)cc(N(C)C)n2)c1` (stereo unspecified), for which the cytotoxicity at 10 µM was 7.07%.

On to `CCCNC(=O)COc1cc(C)c2c(C)nn(-c3ccc(C)cc3)c2n1`, for which the cytotoxicity at 10 µM is -0.217%.

`CN(CCS(=O)(=O)c1cc(Cl)ccc1Cl)CC(N)=O`: the cytotoxicity at 10 µM was 4.65%.

For `O=C(CN1CCOC(CNc2cccnn2)C1)NCc1cccs1` (stereo unspecified), the cytotoxicity at 10 µM was -14%.

For the compound `Cc1csc(N2CCN(C(=O)C(C(C)C)n3cncn3)CC2)n1` (stereo unspecified), the cytotoxicity at 10 µM is -13.1%.

`CCC(C(=O)N1CCCN(CCN(C)C)CC1)N1CCCC1=O` (stereo unspecified): the cytotoxicity at 10 µM stood at 4.38%.

For the compound `O=c1ccc(-c2cccs2)nn1CN1CCc2ccccc2C1`, the cytotoxicity at 10 µM was determined as 14.3%.

As to `O=C(c1ccc2c(c1)[nH]c(=O)n2C1CCCC1)N1CCCSCC1`, the cytotoxicity at 10 µM was -41.2%.

On to `Cc1nc(CN2CCCC(C)(CO)C2)no1` (stereo unspecified), for which the cytotoxicity at 10 µM was determined as 5.89%.

As to `CCn1cnnc1CNC(=O)NC(C)c1cccs1` (stereo unspecified), the cytotoxicity at 10 µM is -4.92%.

Take `O=C1C(Nc2ncccn2)CCN1c1ccccc1OC(F)F` (stereo unspecified): the cytotoxicity at 10 µM came to 2.88%.

On to `Cc1cnc(NC(=O)c2cccc(CN(C)Cc3ccno3)c2)s1`, for which the cytotoxicity at 10 µM was determined as 61.3%.

Regarding `CC(C)OCCN(C)C(C)c1cccc(S(N)(=O)=O)c1` (stereo unspecified), the cytotoxicity at 10 µM is -8.6%.

As for `Cc1cc(NCc2ccccc2)nc2[nH]nc(N)c12`, the cytotoxicity at 10 µM was -44%.

Take `Cc1noc(C)c1CN1C(=O)[C@@H]2CC[C@H]1CN(Cc1ccc(Cl)cc1)C2`: the cytotoxicity at 10 µM came to 6.22%.

For the compound `CC(C)(C)NC(=O)N1CCC(NC(=O)Cc2cccnc2)CC1`, the cytotoxicity at 10 µM amounted to 0.355%.

As for `CCc1nnc(CNC(=O)c2cc3c(nc2OC)CCC3)s1`, the cytotoxicity at 10 µM came out at 0.156%.

Consider `Cc1n[nH]cc1CNC(=O)CCCc1cccs1`, for which the cytotoxicity at 10 µM was -52.3%.

As for `CCc1nc(C2CCCN2CC(=O)N2CCc3ccccc32)no1` (stereo unspecified), the cytotoxicity at 10 µM was -11.2%.

Regarding `CN1CCCN(C(=O)c2csc(-c3ccc(C(F)(F)F)cc3)n2)CC1`, the cytotoxicity at 10 µM was -5.81%.

As for `Cc1nc2c(C#N)cnn2c(C)c1CCC(=O)N(C)C1CC1`, the cytotoxicity at 10 µM was -47.2%.

Turning to `O=C1NCCCc2[nH]c(Cc3ccc(F)cc3)nc21`, the cytotoxicity at 10 µM is -20.9%.

Consider `Cn1cc(C#N)cc1C(=O)Nc1ccc(CN2CCOCC2)cn1`, for which the cytotoxicity at 10 µM is -6.68%.

Turning to `CCS(=O)(=O)NCC(=O)N1CCC(c2cc3ccccc3[nH]2)CC1`, the cytotoxicity at 10 µM is -7.79%.

Take `CC(C)COCCCNC(=O)c1cccnc1N1CCOCC1`: the cytotoxicity at 10 µM is -5.12%.

In the case of `CC(=O)N1CCC(NC(=O)c2cc(S(N)(=O)=O)ccc2C)CC1`, the cytotoxicity at 10 µM turned out to be 11.7%.

Take `NS(=O)(=O)c1ccc(CC(=O)N2CCCC(n3cccn3)C2)cc1` (stereo unspecified): the cytotoxicity at 10 µM is -0.481%.

Regarding `COc1ccccc1C(C)CNC(=O)c1[nH]ncc1Br` (stereo unspecified), the cytotoxicity at 10 µM was 18.1%.

On to `CN(C)c1cc(CNC(=O)c2ccccc2Cl)ccn1`, for which the cytotoxicity at 10 µM was -8.28%.

With `Cc1noc(C)c1CNC(C(=O)N1CCOCC1)C(C)C` (stereo unspecified), the cytotoxicity at 10 µM came to 4.55%.

Consider `Cc1ccc(N2CCC(C(=O)NC3CCc4nccn4C3)CC2)nc1` (stereo unspecified), for which the cytotoxicity at 10 µM was -7.39%.

Consider `CCS(=O)(=O)N1C[C@H]2CN(c3cnn(C)c3)C(=O)[C@H]2C1`, for which the cytotoxicity at 10 µM was -1.19%.

Regarding `COc1ccc(C)cc1C(C(=O)O)N1CCN(Cc2ccccn2)CC1` (stereo unspecified), the cytotoxicity at 10 µM was determined as 4.4%.

`CC(C)CN(Cc1ccc(O)c(C(=O)O)c1)Cc1cnn(C)c1`: the cytotoxicity at 10 µM was -3.86%.

Regarding `O=C(c1cscn1)N1CCn2cnc(COCC3CC3)c2C1`, the cytotoxicity at 10 µM is -4.6%.

In the case of `CN(C)[C@@H]1CO[C@H](CNC(=O)C2CCCC2)[C@H]1O`, the cytotoxicity at 10 µM was -0.321%.

On to `COc1c(Br)cccc1CCNC(=O)c1ccon1`, for which the cytotoxicity at 10 µM is -2.88%.

Consider `OCCN1CCOC2(CCCN(c3cccc(F)c3)C2)C1` (stereo unspecified), for which the cytotoxicity at 10 µM amounted to 2.01%.

As to `CCc1nc(CN2CCCC(NCc3cnn(C(C)(C)C)c3)C2)no1` (stereo unspecified), the cytotoxicity at 10 µM is -6.77%.

Consider `Cc1nnsc1C(=O)N1CC(c2nc3ccccc3[nH]2)C1`, for which the cytotoxicity at 10 µM is 4.17%.

Take `O=C(c1ccc(Cl)o1)N1CCCC1c1nnc2n1CCCCC2` (stereo unspecified): the cytotoxicity at 10 µM is -4.52%.

As for `Cc1cc(C)cc(NC(=O)CN2CCCC(n3cncn3)C2)c1` (stereo unspecified), the cytotoxicity at 10 µM is -9.93%.

Consider `COc1cc(OC)c(C2CC(=O)Oc3cc(C)[nH]c(=O)c32)cc1OC` (stereo unspecified), for which the cytotoxicity at 10 µM was -4.81%.

Take `O=C1[C@H]2CN(Cc3ccccc3)C[C@H]2CN1c1cncnc1`: the cytotoxicity at 10 µM is -4.53%.

Regarding `Cc1ccsc1-c1cccc(-c2ccn(CC3CCNC3)n2)c1` (stereo unspecified), the cytotoxicity at 10 µM is -0.288%.

For `CCc1cc(NCCCN(C)C2CCCC2)ncn1`, the cytotoxicity at 10 µM came to 1.75%.

Regarding `Cc1ccc2c(c1)C1(CCN(C(N)=O)CC1)CN2CC1CC1`, the cytotoxicity at 10 µM is -109%.

Consider `CC(C)Nc1ncc(CN2C[C@@H](CN3CCC(O)CC3)[C@@H](CO)C2)cn1`, for which the cytotoxicity at 10 µM was determined as 18.5%.

As to `Cc1ccc(CN2CC[C@H]3C[C@H](C(=O)N(C)C)O[C@H]3C2)cc1`, the cytotoxicity at 10 µM turned out to be 1.94%.

Turning to `Cc1cnc(CN(C)C2CCN(CCCc3cnn(C)c3)C2)o1` (stereo unspecified), the cytotoxicity at 10 µM came out at 2.61%.

In the case of `Cc1csc(CNC(=O)CCCc2cccs2)n1`, the cytotoxicity at 10 µM was -47.1%.

Turning to `CCOCCn1nc(C)cc1C(=O)N1CCOCC(CO)C1` (stereo unspecified), the cytotoxicity at 10 µM is -20%.

`CC(C)NC(=O)N1CCN(C(=O)C(C)C)CC2(CC(=O)N(C)C2)C1` (stereo unspecified): the cytotoxicity at 10 µM is -0.704%.

Take `Cc1nn(C)cc1C(=O)NCc1csc(C2CC2)n1`: the cytotoxicity at 10 µM is -4.1%.

Take `CN(C)c1ccccc1CN1CCCC(N2CCCC2=O)C1` (stereo unspecified): the cytotoxicity at 10 µM is -9.13%.

As to `CNC(=O)c1ccc(CNC(=O)c2cc(C(C)C)n(C)n2)cc1`, the cytotoxicity at 10 µM is -9.71%.

Turning to `Cc1c(I)cccc1C(=O)NCc1nnc[nH]1`, the cytotoxicity at 10 µM was -2.86%.

Turning to `O=C(C1CCC1)N1CCN(c2snc3ccccc23)CC1`, the cytotoxicity at 10 µM is 11.2%.

Regarding `Clc1ccccc1Cn1cc(CNC2CCc3ncnn3C2)cn1` (stereo unspecified), the cytotoxicity at 10 µM was found to be 1.91%.

On to `CC(NC1CCN(CCc2ccncc2)CC1)c1cnn(C(C)C)c1` (stereo unspecified), for which the cytotoxicity at 10 µM was -4.97%.

Turning to `COc1cc(C)ccc1OCc1nc(C(=O)N2CCCNC(=O)C2)co1`, the cytotoxicity at 10 µM was -44.5%.

Consider `Nc1cc(-c2cc(C(=O)O)ccc2Cl)c2cc[nH]c2n1`, for which the cytotoxicity at 10 µM was 1.94%.

Consider `N#Cc1cccc(CN2CCn3cc(CNC(=O)C4CCC4)nc3C2)c1`, for which the cytotoxicity at 10 µM was determined as 14%.

For the compound `O=C1O[C@@H]2CN(c3cnccn3)C[C@@H]2N1CCCc1ccc(F)cc1`, the cytotoxicity at 10 µM is -3.94%.

For `Cc1nn(C)c(N(C)C)c1CNCCCNS(C)(=O)=O`, the cytotoxicity at 10 µM is -5.98%.

Regarding `CN1CCOC(C(=O)Nc2nc(-c3ccc4c(c3)CCC4)n[nH]2)C1` (stereo unspecified), the cytotoxicity at 10 µM was -7.53%.

As for `Cc1nc(N2CCCCC2)ncc1-c1cc(=O)[nH]c(N2CCCC2)n1`, the cytotoxicity at 10 µM came out at 1%.

`CCN(C(C)c1cccc(O)c1)S(=O)(=O)c1cccnc1` (stereo unspecified): the cytotoxicity at 10 µM was determined as 10.8%.

As to `Cc1ccccc1NS(=O)(=O)c1cc2c(c(C(=O)O)c1)OCCO2`, the cytotoxicity at 10 µM was -11.7%.

Take `CN(CC(=O)N1CCN(CC(C)(C)O)CC1)c1ccc(Cl)cn1`: the cytotoxicity at 10 µM was -2.87%.

On to `Cc1ccsc1C1CCCCCN1Cc1cn(C)nc1C` (stereo unspecified), for which the cytotoxicity at 10 µM is -4.38%.

For the compound `CCNC(=O)C(C)(C)NC(=O)NCc1cccc(Br)c1`, the cytotoxicity at 10 µM amounted to 8.44%.

As to `CC(C)c1nccn1C1CCCN(C(=O)CCc2cnn(C)c2)C1` (stereo unspecified), the cytotoxicity at 10 µM was -1.58%.

As for `CSCc1noc(CNS(=O)(=O)c2cccc(C(=O)NC3CC3)c2)n1`, the cytotoxicity at 10 µM was -2.51%.

For `COc1ccccc1CC(=O)N(C)Cc1cc(C)on1`, the cytotoxicity at 10 µM worked out at 4.76%.

Consider `CC(C)C1Nc2ccccc2C(=O)N1CC(=O)Nc1nc2c(s1)CCC2` (stereo unspecified), for which the cytotoxicity at 10 µM was 2.31%.

As to `Cc1ccccc1CN1CCC2(COCc3cnc(N(C)C)nc32)C1` (stereo unspecified), the cytotoxicity at 10 µM is -8.22%.

Turning to `Cc1noc(C)c1CN1C[C@@H](NS(=O)(=O)N(C)C)[C@H](C(C)C)C1`, the cytotoxicity at 10 µM worked out at 3.61%.

Take `OCC1(O)CCN(c2ncccc2C(F)(F)F)CC1`: the cytotoxicity at 10 µM is -13.6%.

Take `CCc1cc(=O)[nH]c(NC2CCN(S(=O)(=O)c3ccccc3)CC2)n1`: the cytotoxicity at 10 µM was -5.49%.

With `Cc1cc(CN2C[C@@H](C)[C@@]3(CCN(C)C3=O)C2)oc1C`, the cytotoxicity at 10 µM was found to be 8.34%.

In the case of `CC(C)Nc1ccc(-c2ccnc3c2ccn3C)nn1`, the cytotoxicity at 10 µM is -7.94%.

For `COc1ccccc1CCN[C@@H]1c2ccccc2C2(CCNCC2)[C@H]1O`, the cytotoxicity at 10 µM was found to be 5.79%.

The record behind these values is ChEMBL document CHEMBL4513216, “Probing the Open Global Health Chemical Diversity Library for Multistage-Active Starting Points for Next-Generation Antimalarials” (ACS Infect Dis, 2020).
